The record followed here is ChEMBL document CHEMBL1135711, “Evaluation of the Dmt-Tic pharmacophore: conversion of a potent delta-opioid receptor antagonist into a potent delta agonist and ligands with mixed properties” (J Med Chem, 2002).

The target of assay [1] is Mu-type opioid receptor (Rattus norvegicus, UniProt P33535). In words: Binding affinity for rat brain P2 synaptosome Opioid receptor mu 1. Format: tissue-based. The method in brief: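 Equilibrium competition binding on rat brain P2 synaptosomes with [3H]DAGO for µ sites, in 50 mM HEPES pH 7.5 with MgCl2, protease inhibitors and glycerol. 120 min at 23-24 °C, GF/C filtration, ice-cold Tris/BSA washes. Nonspecific binding defined by 2 µM DAGO. 5-8 graded doses over 2-3 log units.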
Chain of Mu-type opioid receptor (Rattus norvegicus, UniProt P33535) (P33535 whole entry): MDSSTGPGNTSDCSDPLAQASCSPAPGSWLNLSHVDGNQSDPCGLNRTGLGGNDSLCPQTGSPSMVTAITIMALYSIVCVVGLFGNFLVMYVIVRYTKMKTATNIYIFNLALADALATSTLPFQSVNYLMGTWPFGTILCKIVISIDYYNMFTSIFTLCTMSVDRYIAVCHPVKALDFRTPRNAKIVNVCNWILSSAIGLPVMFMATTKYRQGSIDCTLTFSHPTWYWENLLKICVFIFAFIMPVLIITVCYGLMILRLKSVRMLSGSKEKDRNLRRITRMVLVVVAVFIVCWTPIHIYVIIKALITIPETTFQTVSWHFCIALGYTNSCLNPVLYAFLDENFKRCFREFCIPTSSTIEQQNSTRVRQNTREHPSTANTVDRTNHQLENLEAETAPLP

Assay [2] addresses T1, Mu-type opioid receptor (Cavia porcellus, UniProt P97266). As to the kind of experiment: Negative logarithm of the molar concentration of an agonist to produce 50% of the maximum effect in guinea pig ileum (mu receptor) determined by Salvadori et al. Format: functional, tissue-based.
The target of assay [3] is Delta-type opioid receptor (Rattus norvegicus, UniProt P33533). In words: Binding affinity at Opioid receptor delta 1 using rat brain receptor (P2 synaptosome) assay. The assay is classed as tissue-based. The method in brief: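 Competition binding at equilibrium on rat brain P2 synaptosomes with [3H]DPDPE for δ sites, in 50 mM HEPES pH 7.5 with MgCl2, protease inhibitors and glycerol. Incubation 120 min at 23-24 °C, then GF/C filtration and ice-cold Tris/BSA washes. Nonspecific binding defined by 2 µM DPDPE. 5-8 graded doses over 2-3 log units.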
Chain of Delta-type opioid receptor (Rattus norvegicus, UniProt P33533) (P33533 whole entry): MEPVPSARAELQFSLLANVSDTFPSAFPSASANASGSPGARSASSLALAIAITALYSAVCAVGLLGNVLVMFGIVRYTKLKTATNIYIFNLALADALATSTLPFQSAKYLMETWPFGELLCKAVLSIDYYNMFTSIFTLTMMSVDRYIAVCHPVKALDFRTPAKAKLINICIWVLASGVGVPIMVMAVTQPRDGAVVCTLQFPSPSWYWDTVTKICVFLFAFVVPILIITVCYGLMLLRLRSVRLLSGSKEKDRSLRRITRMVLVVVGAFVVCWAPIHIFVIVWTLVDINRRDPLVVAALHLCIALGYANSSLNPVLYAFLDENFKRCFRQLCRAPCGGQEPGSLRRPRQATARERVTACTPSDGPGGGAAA

For assay [4], the target named is Delta-type opioid receptor (Mus musculus) (UniProt P32300). As to the kind of experiment: Molar concentration required to double the agonist concentration to achieve the original response in mouse vas deferens (MVD). Format: functional, tissue-based.
Chain of Delta-type opioid receptor (Mus musculus) (P32300 whole entry): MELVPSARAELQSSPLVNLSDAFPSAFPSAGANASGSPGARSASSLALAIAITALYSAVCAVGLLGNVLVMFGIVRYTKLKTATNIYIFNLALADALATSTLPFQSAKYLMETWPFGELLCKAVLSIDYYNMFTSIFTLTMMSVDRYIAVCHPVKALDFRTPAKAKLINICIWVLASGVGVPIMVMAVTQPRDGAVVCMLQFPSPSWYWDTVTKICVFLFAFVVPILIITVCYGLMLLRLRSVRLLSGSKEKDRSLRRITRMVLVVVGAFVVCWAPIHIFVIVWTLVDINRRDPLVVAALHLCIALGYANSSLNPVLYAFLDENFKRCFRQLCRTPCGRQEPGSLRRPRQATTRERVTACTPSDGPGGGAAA
The target in assay [5] is T2, Delta-type opioid receptor (Mus musculus, UniProt P32300). In words: Negative logarithm of the molar concentration required to double the agonist concentration to achieve the original response in mouse vas deferens (MVD). The assay is classed as functional, tissue-based. Particulars: read-out: pA2 (converted).
T2 sequence (P32300 whole entry): as above
In assay [6] the target is Mu-type opioid receptor (Mus musculus, UniProt P42866). In words: Opioid receptor delta 1 or Opioid receptor mu 1 antagonist activity tested in mouse vas deferens (MVD) along with N,N-dimethyl-Dmt-Tic-OH. To be noted: read-out: pA2 (converted). The assay is classed as functional, tissue-based.
Chain of Mu-type opioid receptor (Mus musculus, UniProt P42866) (P42866 whole entry): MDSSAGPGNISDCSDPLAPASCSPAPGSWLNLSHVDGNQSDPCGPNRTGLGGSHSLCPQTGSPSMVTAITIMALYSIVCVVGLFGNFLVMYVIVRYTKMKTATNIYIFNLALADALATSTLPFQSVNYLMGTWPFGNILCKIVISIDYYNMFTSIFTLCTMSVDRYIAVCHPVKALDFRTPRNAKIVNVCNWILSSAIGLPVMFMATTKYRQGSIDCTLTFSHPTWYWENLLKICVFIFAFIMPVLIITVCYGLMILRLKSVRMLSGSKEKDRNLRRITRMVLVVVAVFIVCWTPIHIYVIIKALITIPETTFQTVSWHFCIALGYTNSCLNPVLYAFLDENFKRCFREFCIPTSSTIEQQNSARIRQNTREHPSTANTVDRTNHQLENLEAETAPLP
In assay [7] the target is T2, Delta-type opioid receptor. In words: Opioid receptor delta 1 or Opioid receptor mu 1 antagonist activity tested in mouse vas deferens (MVD) along with, naloxone. The assay is classed as functional, tissue-based. To be noted: read-out: pA2 (converted).
Assay [8] is filed under the species Mus musculus. As to the kind of experiment: Delta or Mu antagonist activity tested in mouse vas deferens (MVD) along with, naloxone. To be noted: read-out: pA2 (converted).
The target of assay [9] is T1, Mu-type opioid receptor. In words: Negative logarithm of the molar concentration of an agonist to produce 50% of the maximum effect in guinea pig ileum (mu receptor) determined. Format: functional, tissue-based.
For assay [10], the species on record is Mus musculus. In words: Delta or Mu antagonist activity tested in mouse vas deferens (MVD) along with N,N-dimethyl-Dmt-Tic-OH. Particulars: read-out: pA2 (converted).

Square brackets hold non-standard residues; d marks the D form. Peptide text beside a SMILES is read from it. * marks the point of attachment. ξ: configuration not given here. Dmt = Cc1cc(O)cc(C)c1C[C@H](N)C(=O)O; Tic = O=C(O)[C@@H]1Cc2ccccc2CN1; ξTic = O=C(O)C1Cc2ccccc2CN1; NHBn = c1ccc(CN*)cc1; NHPh = c1ccc(N*)cc1

T1 sequence (P97266 whole entry): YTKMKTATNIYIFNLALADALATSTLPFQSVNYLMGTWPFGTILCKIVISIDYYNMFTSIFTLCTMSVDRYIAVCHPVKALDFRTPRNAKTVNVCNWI

By Ki is commonly meant the dissociation constant of the complex between target and ligand, obtained from inhibition or displacement. Read a low Ki as higher affinity. By EC50 is commonly meant the concentration that produces a half-maximal response. Lower therefore signals greater potency. `Cc1cc(O)cc(C)c1C[C@H](N)C(=O)N1Cc2ccccc2C[C@H]1C(=O)NCCc1nc2ccccc2[nH]1`: the values for the Ki (at Mu-type opioid receptor [1]; in assay [3]) were 5.49 nM and 0.067 nM, respectively. Moreover, the EC50 at Mu-type opioid receptor [2] was 107 nM.
Turning to `Cc1cc(O)cc(C)c1C[C@H](N)C(=O)N1Cc2ccccc2C[C@H]1C(=O)O` (H-[Dmt]-[Tic]-OH), in [4], the Activity was -8.2.
Regarding `Cc1cc(O)cc(C)c1C[C@H](N)C(=O)N1Cc2ccccc2C[C@H]1c1nc2ccccc2[nH]1`, the Kb in assay [5] is 12.6 nM. For the same compound, the Ki on Mu-type opioid receptor [1] was determined as 7.22 nM; in [3], 0.13 nM.
For the compound `Cc1cc(O)cc(C)c1C[C@H](N)C(=O)N1Cc2ccccc2CC1C(N)=O` (stereo partly specified) (H-[Dmt]-[ξTic]-NH2), the Activity in assay [4] was -7.2.
In [4], `Cc1cc(O)cc(C)c1C[C@H](N)C(=O)N1Cc2ccccc2CC1CO` (stereo partly specified) yielded an Activity of -7. For the same compound, the results for the inhibition constant Ki (at Mu-type opioid receptor [1]; in assay [3]) were 151 nM and 0.44 nM, respectively.
As to `Cc1cc(O)cc(C)c1C[C@H](N)C(=O)N1Cc2ccccc2C[C@H]1C(=O)NCC(=O)Nc1ccccc1` (H-[Dmt]-[Tic]-Gly-NHPh), the Kb was 0.912 nM at Mu-type opioid receptor [6] and 33.9 nM in [7].
For `CC(C)[C@H](NC(=O)[C@H](CC(=O)O)NC(=O)[C@H](Cc1ccccc1)NC(=O)[C@@H](C)NC(=O)[C@@H](N)Cc1ccc(O)cc1)C(=O)N[C@H](C(=O)NCC(N)=O)C(C)C` [DELTORPHIN C], in the assay filed under Mus musculus [8], the Kb is 31.6 nM.
On to `C[C@@H](NC(=O)[C@@H](N)Cc1ccc(O)cc1)C(=O)N[C@@H](Cc1ccccc1)C(=O)NCC(=O)N[C@@H](Cc1ccc(O)cc1)C(=O)N1CCC[C@H]1C(=O)N[C@@H](CO)C(N)=O` [DERMORPHIN], for which the response at Mu-type opioid receptor [9] was half-maximal at 0.708 nM (EC50).
Regarding `Cc1cc(O)cc(C)c1C[C@H](N)C(=O)N1Cc2ccccc2C[C@H]1C(=O)NCc1nc2ccccc2[nH]1`, the Kb in the assay filed under Mus musculus [10] was 0.2 nM; in the assay listed under Mus musculus [8], 35.5 nM.
With `Cc1cc(O)cc(C)c1C[C@H](N)C(=O)N1Cc2ccccc2C[C@H]1C(=O)N[C@@H](C)C(N)=O` (H-[Dmt]-[Tic]-Ala-NH2), the Kb in [5] is 10 nM.
On to `Cc1cc(O)cc(C)c1C[C@H](N)C(=O)N1Cc2ccccc2C[C@H]1C(=O)NCC(=O)NCc1ccccc1` (H-[Dmt]-[Tic]-Gly-NHBn), for which the inhibitory constant (Ki) on Mu-type opioid receptor [1] turned out to be 0.16 nM; in [3], 0.031 nM. Besides, at Mu-type opioid receptor [2], a half-maximal effect (EC50) was put at 2.69 nM.
